In ChEMBL document CHEMBL2062488, “Exploration of diverse hinge-binding scaffolds for selective Aurora kinase inhibitors” (Bioorg Med Chem Lett, 2012):

Tests used:
NCI-H1299 = experiment: Cell cycle arrest in human NCI-H1299 assessed as induction of polyploidy after 48 hrs by Hoechst staining-based fluorescence microscopic analysis; format: functional; conditions: NCI-H1299, 48 h
Summary of the method: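 NCI-H1299 cells seeded at 4 K/well and left overnight to adhere. Compounds at varying concentrations added in duplicate wells, RPMI 1640 with 10% fetal calf serum, 37 °C for 48 h. Cells fixed in 3% formalin for 1 h, Hoechst-stained and imaged by high-content fluorescence microscopy (360/460 nm) for nuclear area. Polyploid (≥4N) cells had nuclear area >750. EC15 is the concentration giving 15% polyploid cells, from least-squares fit of log dose-response.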

Mus musculus [1] = experiment: AUC in mouse at 10 mg/kg, po; format: ADME, organism-based, Plasma; parameters: dose 10 mg/kg, route oral; conditions: in vivo
Summary of the method: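 Pyrrolotriazines were given by oral cassette dosing at 10 mpk, with several compounds in one cassette. Oral exposure is reported as AUC.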

[2] = Oral bioavailability in mouse at 10 mg/kg; format: ADME, organism-based; conditions: in vivo
[3] = Clearance in mouse at 3 mg/kg, iv; format: ADME, organism-based; parameters: dose 3 mg/kg, route intravenous; conditions: in vivo
[4] = Distribution half life in mouse at 3 mg/kg, iv; format: ADME, organism-based; parameters: dose 3 mg/kg, route intravenous; conditions: in vivo, read-out: alphat1/2 (converted)
[5] = Volume of distribution in mouse at 3 mg/kg, iv; format: ADME, organism-based; parameters: dose 3 mg/kg, route intravenous; conditions: in vivo
Homo sapiens = organism: Homo sapiens; experiment: Selectivity ratio of IC50 for Aurora A kinase to IC50 for Aurora B kinase
Aurora kinase B [6] = target: T1, Aurora kinase B (Homo sapiens, UniProt Q96GD4); experiment: Inhibition of Aurora B kinase by HTRF analysis in presence of 1 mM ATP
Aurora kinase A [7] = target: T2, Aurora kinase A (Homo sapiens, UniProt O14965); experiment: Inhibition of Aurora A kinase by HTRF analysis in presence of 1 mM ATP
T2 sequence (O14965 whole entry): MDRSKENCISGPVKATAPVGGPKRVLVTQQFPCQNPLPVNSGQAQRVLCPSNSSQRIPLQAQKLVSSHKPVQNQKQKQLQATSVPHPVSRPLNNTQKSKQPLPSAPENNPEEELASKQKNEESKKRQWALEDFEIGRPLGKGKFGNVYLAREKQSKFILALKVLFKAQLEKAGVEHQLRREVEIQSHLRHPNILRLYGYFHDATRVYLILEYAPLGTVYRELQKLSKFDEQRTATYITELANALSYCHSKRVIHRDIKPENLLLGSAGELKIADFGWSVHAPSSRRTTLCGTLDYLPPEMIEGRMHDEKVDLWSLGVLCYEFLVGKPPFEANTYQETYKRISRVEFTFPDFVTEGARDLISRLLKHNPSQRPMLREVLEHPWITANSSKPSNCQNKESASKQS

Mus musculus [8] = experiment: Inhibition of histone 3 phosphorylation in leukemia xenografted mouse model at 50 mg/kg, ip measured after 4 hrs; format: functional; conditions: route intraperitoneal
Summary of the method: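 Leukemia-engrafted mouse model dosed 50 mpk IP. Histone H3 phosphorylation was measured 4 h after the dose as percent inhibition.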

[9] = target: Activin receptor type-1-like (Homo sapiens, UniProt P37023); experiment: Inhibition of Alk1 in presence of 10 uM ATP
[10] = target: T3, Serine/threonine-protein kinase PLK4 (Homo sapiens, UniProt O00444); experiment: Inhibition of Plk4 in presence of 10 uM ATP
T3 sequence (O00444 whole entry): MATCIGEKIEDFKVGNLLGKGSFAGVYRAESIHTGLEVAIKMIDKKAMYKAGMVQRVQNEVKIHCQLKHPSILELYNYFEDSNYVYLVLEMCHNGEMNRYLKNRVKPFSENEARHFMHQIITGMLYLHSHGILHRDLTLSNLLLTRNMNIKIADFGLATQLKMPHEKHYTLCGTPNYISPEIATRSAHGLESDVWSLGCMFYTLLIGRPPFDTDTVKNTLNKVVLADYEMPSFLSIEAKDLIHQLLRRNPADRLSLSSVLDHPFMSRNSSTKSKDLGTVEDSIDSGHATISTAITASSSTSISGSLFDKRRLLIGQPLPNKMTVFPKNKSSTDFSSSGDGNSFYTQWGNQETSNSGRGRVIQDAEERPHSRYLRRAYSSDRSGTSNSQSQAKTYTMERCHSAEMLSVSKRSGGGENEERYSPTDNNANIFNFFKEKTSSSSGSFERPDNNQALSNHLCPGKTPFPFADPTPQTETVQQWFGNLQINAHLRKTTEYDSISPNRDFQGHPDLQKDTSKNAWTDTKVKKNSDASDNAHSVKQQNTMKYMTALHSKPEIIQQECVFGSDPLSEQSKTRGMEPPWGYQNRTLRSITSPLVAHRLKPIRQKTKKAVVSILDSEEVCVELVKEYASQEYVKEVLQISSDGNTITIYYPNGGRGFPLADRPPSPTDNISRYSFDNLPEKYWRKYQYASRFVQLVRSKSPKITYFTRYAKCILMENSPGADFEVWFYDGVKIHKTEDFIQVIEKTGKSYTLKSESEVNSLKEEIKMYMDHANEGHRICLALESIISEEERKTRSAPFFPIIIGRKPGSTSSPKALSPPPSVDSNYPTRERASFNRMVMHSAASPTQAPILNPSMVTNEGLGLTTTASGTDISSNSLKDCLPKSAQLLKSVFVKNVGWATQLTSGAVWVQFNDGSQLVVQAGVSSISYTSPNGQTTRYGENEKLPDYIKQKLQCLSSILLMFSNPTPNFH

Aurora kinase A [11] = target: T2, Aurora kinase A; experiment: Inhibition of Aurora A kinase in presence of 10 uM ATP
Aurora kinase B [12] = target: T1, Aurora kinase B; experiment: Inhibition of Aurora B kinase in presence of 10 uM ATP
[13] = target: T4, Calcium/calmodulin-dependent protein kinase type IV (Homo sapiens, UniProt Q16566); experiment: Inhibition of Camk4 in presence of 10 uM ATP
T4 sequence (Q16566 whole entry): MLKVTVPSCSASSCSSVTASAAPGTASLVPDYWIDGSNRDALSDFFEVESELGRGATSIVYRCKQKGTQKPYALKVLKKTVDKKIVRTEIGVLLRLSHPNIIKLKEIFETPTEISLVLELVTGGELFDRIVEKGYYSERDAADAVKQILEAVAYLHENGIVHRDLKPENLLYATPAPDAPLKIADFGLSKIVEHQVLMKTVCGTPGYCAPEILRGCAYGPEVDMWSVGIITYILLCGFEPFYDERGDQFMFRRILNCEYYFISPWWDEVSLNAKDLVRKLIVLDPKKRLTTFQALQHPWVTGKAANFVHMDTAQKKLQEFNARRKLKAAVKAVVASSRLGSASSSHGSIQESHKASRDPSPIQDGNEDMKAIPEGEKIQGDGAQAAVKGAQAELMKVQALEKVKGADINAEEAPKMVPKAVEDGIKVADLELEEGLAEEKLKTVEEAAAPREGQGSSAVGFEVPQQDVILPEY

T1 sequence (Q96GD4 whole entry): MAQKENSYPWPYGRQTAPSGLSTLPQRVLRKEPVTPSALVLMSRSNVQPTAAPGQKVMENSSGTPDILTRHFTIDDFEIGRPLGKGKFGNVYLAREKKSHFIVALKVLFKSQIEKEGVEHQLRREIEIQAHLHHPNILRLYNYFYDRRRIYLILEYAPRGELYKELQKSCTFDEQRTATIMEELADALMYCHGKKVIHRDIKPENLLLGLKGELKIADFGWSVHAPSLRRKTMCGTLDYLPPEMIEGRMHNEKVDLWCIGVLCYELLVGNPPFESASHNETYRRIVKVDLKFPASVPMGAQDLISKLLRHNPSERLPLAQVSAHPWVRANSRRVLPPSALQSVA
Activin receptor type-1-like, sequence (P37023 whole entry): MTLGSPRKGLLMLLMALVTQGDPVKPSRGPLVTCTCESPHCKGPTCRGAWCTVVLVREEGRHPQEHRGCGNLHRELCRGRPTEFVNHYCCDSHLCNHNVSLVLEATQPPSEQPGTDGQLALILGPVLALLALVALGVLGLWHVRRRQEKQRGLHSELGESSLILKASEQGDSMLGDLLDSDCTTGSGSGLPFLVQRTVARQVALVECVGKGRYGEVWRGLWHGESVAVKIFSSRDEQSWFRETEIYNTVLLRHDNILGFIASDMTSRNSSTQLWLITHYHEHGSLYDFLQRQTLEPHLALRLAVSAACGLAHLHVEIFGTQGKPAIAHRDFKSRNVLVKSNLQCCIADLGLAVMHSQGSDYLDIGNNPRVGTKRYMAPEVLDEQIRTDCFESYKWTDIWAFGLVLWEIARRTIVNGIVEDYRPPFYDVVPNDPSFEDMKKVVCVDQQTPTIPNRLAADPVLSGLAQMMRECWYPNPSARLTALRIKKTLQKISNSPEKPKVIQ

Nc1noc2cccc(C(=O)Nc3cccc(CNC(=O)Nc4ccc(F)cc4)c3)c12
EC15 (NCI-H1299): 30 nM

Nc1noc2cccc(C(=O)Nc3cccc(CNC(=O)Nc4ccc(C(F)(F)F)cc4)c3)c12
AUC (Mus musculus [1]): 61 uM.hr/ml
bioavailability [2]: 77%
EC15 (NCI-H1299): 13 nM
clearance [3]: 2.17 mL/min/kg
half-life [4]: 1.3 h
Vd [5]: 0.23 L/kg

Nc1nsc2cccc(C(=O)Nc3cccc(CNC(=O)Nc4ccc(F)c(F)c4)c3)c12
Ratio IC50 (Homo sapiens): 347
EC15 (NCI-H1299): 21 nM
IC50 (Aurora kinase B [6]): 36 nM
IC50 (Aurora kinase A [7]): 12500 nM

Nc1ncnn2ccc(C(=O)Nc3cccc(CNC(=O)Nc4cccc(F)c4)c3)c12
EC15 (NCI-H1299): 2 nM

Nc1noc2cccc(C(=O)Nc3cccc(CC(=O)Nc4cccc(F)c4)c3)c12
IC50 (Aurora kinase B [6]): 450 nM
IC50 (Aurora kinase A [7]): > 12500 nM

Nc1noc2cccc(C(=O)Nc3ccc(NC(=O)Nc4ccc(Cl)cc4)cc3)c12
Ratio IC50 (Homo sapiens): > 89
IC50 (Aurora kinase B [6]): 140 nM
IC50 (Aurora kinase A [7]): > 12500 nM

Nc1ncnn2ccc(C(=O)Nc3ccc(NC(=O)Nc4ccsc4)cc3)c12
EC15 (NCI-H1299): 6 nM

Cc1ccc(NC(=O)NCc2cccc(NC(=O)c3cccc4onc(N)c34)c2)cc1
EC15 (NCI-H1299): 1 nM

Nc1nsc2cccc(C(=O)Nc3cccc(CNC(=O)Nc4ccc(C(F)(F)F)cc4)c3)c12
EC15 (NCI-H1299): 18 nM

Cc1ccc(NC(=O)NCc2cccc(NC(=O)c3ccn4ncnc(N)c34)c2)cc1
EC15 (NCI-H1299): 1 nM

Nc1noc2cccc(C(=O)Nc3cccc(CNC(=O)Nc4ccc(Cl)cc4)c3)c12
EC15 (NCI-H1299): 12 nM

Nc1noc2cccc(C(=O)Nc3cccc(CNC(=O)Nc4ccccc4)c3)c12
Ratio IC50 (Homo sapiens): 210
EC15 (NCI-H1299): 47 nM
IC50 (Aurora kinase B [6]): 18 nM
IC50 (Aurora kinase A [7]): 3790 nM

Nc1noc2cccc(C(=O)Nc3cccc(CNC(=O)Nc4ccc(F)c(F)c4)c3)c12
Ratio IC50 (Homo sapiens): 696
AUC (Mus musculus [1]): 8 uM.hr/ml
bioavailability [2]: 31%
EC15 (NCI-H1299): 15 nM
clearance [3]: 6.5 mL/min/kg
IC50 (Aurora kinase B [6]): 7 nM
inhibition in vivo at 50 mg/kg (Mus musculus [8]): 87%
IC50 (Aurora kinase A [7]): 4780 nM
half-life [4]: 1.7 h
Vd [5]: 0.96 L/kg

Nc1ncnn2ccc(C(=O)Nc3ccc(NC(=O)NC4CCCC4)cc3)c12
EC15 (NCI-H1299): 15 nM

Nc1ncnn2ccc(C(=O)Nc3cccc(CNC(=O)Nc4ccc(C(F)(F)F)cc4)c3)c12
EC15 (NCI-H1299): 6 nM

Nc1noc2cccc(C(=O)Nc3cccc(CNC(=O)Nc4cccc(F)c4)c3)c12
Ratio IC50 (Homo sapiens): 54
AUC (Mus musculus [1]): 5 uM.hr/ml
bioavailability [2]: 28%
EC15 (NCI-H1299): 3 nM
clearance [3]: 8.83 mL/min/kg
IC50 (Aurora kinase B [6]): 59 nM
IC50 (Aurora kinase A [7]): 3180 nM
half-life [4]: 0.7 h
Vd [5]: 0.54 L/kg

Nc1ncnn2ccc(C(=O)Nc3ccc(NC(=O)Nc4ccc(F)cc4)cc3)c12
Ratio IC50 (Homo sapiens): 2.4
EC15 (NCI-H1299): 16 nM
IC50 (Aurora kinase B [6]): 36 nM
IC50 (Aurora kinase A [7]): 88 nM

Nc1noc2cccc(C(=O)Nc3ccc(NC(=O)Nc4ccc(F)cc4)cc3)c12
Ratio IC50 (Homo sapiens): > 26
IC50 (Aurora kinase B [6]): 480 nM
IC50 (Aurora kinase A [7]): > 12500 nM

Cc1cccc(NC(=O)Nc2ccc(NC(=O)c3ccn4ncnc(N)c34)cc2)c1
EC15 (NCI-H1299): 9 nM

Nc1ncnn2ccc(C(=O)Nc3cccc(CNC(=O)Nc4ccc(Cl)cc4)c3)c12
EC15 (NCI-H1299): 1 nM

Nc1n[nH]c2cccc(C(=O)Nc3cccc(CNC(=O)Nc4cccc(F)c4)c3)c12
EC15 (NCI-H1299): 111 nM

Cn1nc(N)c2c(C(=O)Nc3cccc(CNC(=O)Nc4ccc(C(F)(F)F)cc4)c3)cccc21
Ratio IC50 (Homo sapiens): 73
IC50 (Aurora kinase B [6]): 172 nM
IC50 (Aurora kinase A [7]): 12500 nM

Nc1n[nH]c2cccc(C(=O)Nc3cccc(CNC(=O)Nc4ccc(F)c(F)c4)c3)c12
EC15 (NCI-H1299): 143 nM

Nc1noc2cccc(C(=O)Nc3cccc(CNC(=O)Nc4ccccc4F)c3)c12
Ratio IC50 (Homo sapiens): > 227
EC15 (NCI-H1299): 124 nM
IC50 (Aurora kinase B [6]): 55 nM
IC50 (Aurora kinase A [7]): > 12500 nM

Nc1noc2cccc(C(=O)Nc3cccc(CNC(=O)Cc4cccc(F)c4)c3)c12
IC50 (Aurora kinase B [6]): > 12500 nM
IC50 (Aurora kinase A [7]): > 12500 nM

Nc1ncnn2ccc(C(=O)Nc3ccc(NC(=O)Nc4cccc(F)c4)cc3)c12
EC15 (NCI-H1299): 3 nM
IC50 (Aurora kinase B [6]): 9 nM
IC50 [9]: > 10000 nM
IC50 [10]: < 3 nM
IC50 (Aurora kinase A [11]): < 3 nM
IC50 (Aurora kinase B [12]): < 3 nM
IC50 [13]: > 10000 nM

Nc1ncnn2ccc(C(=O)Nc3cccc(CNC(=O)Nc4cccc(Cl)c4)c3)c12
EC15 (NCI-H1299): 2 nM

Nc1nsc2cccc(C(=O)Nc3cccc(CNC(=O)Nc4cccc(F)c4)c3)c12
EC15 (NCI-H1299): 18 nM
